Screening data as filed in PubChem.
Only some compounds are listed: those with a hit (about 3.9% of all), similar ones and a draw of the others.
697 NFkB inh – inhibitors of PMA/ionomycin-induced NF-kB reporter, 697 cells, primary screen, B-cell NF-kB inhibitor project, cell-based, luminescence, uHTS; 697 B-cell NF-kB luciferase reporter, 16 h; AID 435022, 2010; inhibition, % at 4 µM; actives 0.33% (n = 330,000); in the data active = inhibition above about 35%
Gli-Sufu antag – Gli-Sufu pathway antagonists, primary screen, luciferase luminescence, Sufu-KO-LIGHT cells, uHTS | actives 0.74% (n = 340,000) | AID 588413, 2011 | Sufu-KO-LIGHT fibroblasts, Gli luciferase reporter luminescence | inhibition, % at 5 µM;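 active = inhibition above about 55%, limit read from the data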;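 note: 0% = DMSO-treated cells and 100% = wells with medium but no cells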
UPR CHOP act – activators of apoptotic CHOP UPR arm, primary screen, cell-based, CHO-CHOP luciferase reporter, luminescence, uHTS; actives 0.34% (n = 330,000); activation, % at 10 µM; UPR activation; percent of tunicamycin response over DMSO baseline; AID 449763, 2010;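 active = at 10 µM dose, activation of 40% or more, normalized to positive control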;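 note: 100% = tunicamycin at 10 µg/mL and 0% = DMSO alone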
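System: CHO-CHOP luciferase reporter cell line | Buffer or medium: F12 medium containing 10% fetal bovine serum | Doses: One dose, 10 µM in 0.5% DMSO | Times: 6 h compound exposure at 37 °C after overnight seeding | Signal: Luciferase luminescence | Read-out: % activation vs tunicamycin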
XBP1 UPR activ – activators of adaptive XBP1 UPR arm, primary screen, cell-based, CHO-XBP1 luciferase reporter, luminescence, uHTS | IRE1-XBP1 UPR activation; percent of tunicamycin response, DMSO as zero | activation, % at 20 µM | actives 0.33% (n = 330,000);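 active = versus positive control, 20 µM dose yields 30% or more activation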;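 note: 100% = tunicamycin at 10 µg/mL and 0% = DMSO only wells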
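incubation = overnight seeding at 37 °C, 6 h compound treatment at 37 °C | assay system = CHO-XBP1 cells stably carrying IRE1-XBP1-driven luciferase reporter | input = 1000 cells per well | detection = luciferase luminescence | dosing = single point, 20 µM final compound, 1% DMSO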
CHOP inh – inhibitors of CHOP promoter induction, primary screen, cell-based, unfolded protein response, luciferase reporter | CHO-K1 CHOP-promoter luciferase, tunicamycin-induced, 15-18 h | inhibition, % at 10 µM | actives 3.8% (n = 220,000) | AID 2732, 2010;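 active = compounds that reduced the stress-induced luciferase reporter signal by more than about 70% of percent inhibition, limit read from the data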;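 note: 0% = tunicamycin plus vehicle and 100% = wells without tunicamycin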
Jurkat NFkB inh – inhibitors of induced NF-kB luciferase reporter, primary screen, TCR NF-kB activation inhibitor project, cell-based, luminescence, uHTS; Jurkat, PMA/ionomycin-induced NF-kB luciferase reporter; inhibition, % at 4 µM; actives 0.53% (n = 330,000); AID 435003, 2010; in the data active = inhibition above about 50%
Gli antag conf – Gli-SUFU pathway antagonists, confirmation, single concentration, luciferase luminescence, Sufu-KO-LIGHT cells. shares compounds with Gli-Sufu antag. Gli luciferase reporter. inhibition, % at 5 µM. actives 40% (n = 2,500). AID 602428, 2012;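 active = mean inhibition at 5 µM reaching about 45%, limit read from the data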;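 note: plate controls were DMSO-treated cells for no effect and wells lacking cells for full effect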
SufuKO cytotox – cytotoxicity in Sufu-KO-LIGHT cells, confirmation, cytotoxicity control for Gli-SUFU antagonist project, cell-based, ATP luminescence, single concentration | shares compounds with Gli-Sufu antag | cytotoxicity, % at 5 µM | actives 32% (n = 2,500);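 active = mean cytotoxicity at 5 µM above about 25%, limit read from the data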;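 note: cells exposed to compound overnight for roughly 16 to 18 hours; plate controls were DMSO wells with cells for no effect and medium without cells for full effect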
Wnt3a cs – Wnt3a reporter signal inhibition, confirmation, counter-screen for Gli-SUFU antagonist project, Wnt-LIGHT cells, luminescence, single concentration. shares compounds with Gli-Sufu antag. Wnt3a-driven luciferase reporter. inhibition, % at 6.25 µM. actives 20% (n = 2,500);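 active = mean inhibition above about 25%, limit read from the data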
Starred values were filed as active, the others as inactive; nt = not tested or not shown.

SMILES	697 NFkB inh	Gli-Sufu antag	UPR CHOP act	XBP1 UPR activ	CHOP inh	Jurkat NFkB inh	Gli antag conf	SufuKO cytotox	Wnt3a cs
Cc1ccc(S(=O)(=O)N(C)C)cc1NC(=S)NC(C)CCC(C)C (stereo not drawn)	-5.5	56.0*	0.4	-1.7	24.0	6.2	20.2	19.8	-64.4
O=C(CCC(=O)c1ccccc1)Nc1ccc(C(=O)O)cc1	-35.6	98.8*	0.5	-2.5	nt	-15.9	19.1	7.3	6.4
O=C(CSCSCC(=O)NCC1CCCO1)NCC1CCCO1 (stereo not drawn)	5.8	95.6*	-2.1	-1.1	10.8	-13.8	11.3	20.3	-16.1
C=CCN=C(NC#N)SC	0.7	58.2*	0.3	-5.0	1.8	-2.8	14.6	8.5	8.9
O=C1NN(c2cccc(Br)c2)C(=O)/C1=C\c1ccccc1	8.9	21.2	3.7	-1.2	nt	-18.0	nt	nt	nt
CC(NC(=O)c1cc(COc2ccc3ncccc3c2)on1)c1ccc(F)cc1 (stereo not drawn)	-32.0	57.8*	3.9	-2.0	67.9	35.5	63.7*	42.9*	15.5
O=C(/C=C/NNC(=O)c1ccccc1)c1ccc([N+](=O)[O-])cc1	2.0	73.3*	0.6	-9.6	37.9	7.2	33.9	27.7*	23.4
CC(=O)OCc1cc(-c2nc3ccccc3[nH]c2=O)nn1-c1ccc(Cl)cc1	12.8	51.9	0.2	0.2	-0.6	-3.5	11.0	1.6	-28.0
CCc1c(C)nc2cc(-c3ccc(OC)c(OC)c3)nn2c1N1CCCC1	-46.2	54.4	0.2	3.5	63.9	-6.3	55.2*	32.9*	5.8
COc1cc(NC(=S)NCCN2CCOCC2)cc(OC)c1OC	-19.0	50.9	0.2	3.5	19.5	-20.0	24.3	3.1	1.8
CCCCOC(=O)c1[nH]c2c(c1C)C(=O)CC(c1cc(OC)c(OC)c(OC)c1)C2 (stereo not drawn)	18.9	52.0	6.4	-2.1	nt	36.3	60.4*	24.4	12.1
Cc1cccc(NC(=O)CN2C(=O)S/C(=C\C(=O)Nc3ccc(Cl)cc3)C2=O)c1	26.7	6.4	0.8	-0.1	29.7	6.3	nt	nt	nt
C=CCn1c(CCC(O)COCCC)n[nH]c1=S (stereo not drawn)	17.7	53.9	-1.0	-1.0	-13.6	-11.3	10.7	22.0	-21.1
Cc1cnc(NC(=O)CSc2ccc(Cl)cc2)s1	9.5	2.8	2.0	1.0	45.3	-6.7	nt	nt	nt
S=C(NCc1ccc(Cl)cc1)Nc1ccncc1	-41.8	63.3*	4.4	-5.7	nt	30.8	49.2*	13.9	35.8*
c1ccc(Nc2nc(NCC3CCCO3)c3ccccc3n2)cc1 (stereo not drawn)	-48.1	57.0*	4.8	6.2	34.1	13.4	45.1*	36.1*	27.7*
CC1CCC(C(C)C)C(OCC(O)CN2CCCC(C)C2)C1 (stereo not drawn)	-6.1	6.9	-0.4	0.2	20.5	-7.4	nt	nt	nt
O=C(COC(=O)c1cnc(Cl)c(Cl)c1)NCCC1=CCCCC1	-6.2	50.9	0.2	-2.4	36.3	4.2	9.4	17.1	0.0
FC(F)Sc1ccc(-n2cc(-c3ccccc3)[n+]3c2CCC3)cc1	-10.7	60.5*	2.4	0.4	11.0	10.5	58.6*	36.3*	-24.3
COc1cccc(/C=N/NC(=O)C(=O)Nc2ccccc2OC(F)(F)C(F)F)c1O	-80.4	79.8*	-0.1	-2.6	78.1*	22.7	71.5*	47.2*	65.6*
O=C(Nc1cc(C(F)(F)F)cc(C(F)(F)F)c1)Nc1cnn(-c2ccc([N+](=O)[O-])cc2)c1C(F)(F)F	-33.2	55.3*	24.7	17.3	66.1	13.0	74.0*	12.8	24.4
CNc1nnc(Sc2ncccc2[N+](=O)[O-])s1	-9.8	5.1	0.5	-2.9	-36.0	6.9	nt	nt	nt
COc1ccc(N(CC(=O)Nc2nccs2)S(=O)(=O)c2c(C)nn(C)c2C)cc1	14.9	57.6*	1.7	1.9	7.2	1.7	32.2	3.6	3.2
COC(=O)c1cc(Br)ccc1NC(=O)CSCc1c(C)noc1C	-14.6	2.8	-0.1	-2.1	nt	0.6	nt	nt	nt
CCOc1ccccc1CNc1nnnn1C	4.5	nt	-0.3	-1.9	nt	1.3	nt	nt	nt
SMILES	697 NFkB inh	Gli-Sufu antag	UPR CHOP act	XBP1 UPR activ	CHOP inh	Jurkat NFkB inh	Gli antag conf	SufuKO cytotox	Wnt3a cs
CCN(CC)C1=CC(=[N+]2CCCC2)CC(C)(C)C1	-0.8	79.4*	1.5	-1.9	11.4	46.0	81.7*	31.6*	47.8*
FC(F)Oc1ccc(-c2c[n+]3c(n2-c2ccccc2)CCCCC3)cc1	-11.5	59.9*	-0.9	0.2	0.2	18.5	69.5*	20.7	-6.7
CC(C)=CCN1CCN(Cc2cccn2-c2ncccn2)CC1CCO (stereo not drawn)	2.2	50.9	0.2	-1.5	16.0	-7.8	17.6	5.0	-37.9
CC(=O)N1CCCN(C(=O)c2ccc3nc(Cc4cccc(Cl)c4)oc3c2)CC1	-60.7	3.2	2.1	-5.5	nt	-13.9	nt	nt	nt
CC(C)CN1C(=O)c2ccc(C(=O)Nc3ccccc3C(=O)O)cc2C1=O	-18.3	29.3	4.0	2.5	nt	3.7	nt	nt	nt
O=C(/C=C/c1ccc2c(c1)OCO2)Nc1c(C(=O)O)[nH]c2ccccc12	2.1	3.8	2.4	0.3	6.2	7.5	nt	nt	nt
CC(C)(C)NC(=O)CSc1nc2ccc(NC(=O)CSc3nnnn3Cc3ccccc3)cc2s1	-65.6	39.5	4.6	3.4	69.4	27.2	nt	nt	nt
CCOc1ccc2nc(NC(=O)CN3C(=O)NC4(CCCC4)C3=O)sc2c1	-23.6	-47.4	2.7	0.1	nt	-19.8	nt	nt	nt
O=C(OCC12CC3CC(CC(C3)C1)C2)c1ccc(NCc2cc(O)ccc2O)cc1	nt	78.0*	nt	nt	nt	nt	68.3*	37.6*	65.9*
CCOC(=O)c1c(-c2ccc(C)o2)csc1NC(=O)CN1CCCCC1	-4.0	9.9	0.5	-2.2	34.6	-7.4	nt	nt	nt
